A short description of data set [1]: MRT in Sprague-Dawley rat at 25 mg/kg, po measured up to 24 hrs. The data set is classed as ADME, organism-based. Conditions: in vivo. A digest of the protocol: (§1)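 Adult male Sprague-Dawley rats were given a single oral dose of 25 mg/kg. Nine blood samples (0.3 mL) were taken over 24 h. n = 3.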
The nature of data set [2]: Antiproliferative activity against human HMLE cells assessed as reduction in cell viability by MTT assay. The data set is classed as functional, cell-based.
Data set [3] can be described thus: Half life in Sprague-Dawley rat at 25 mg/kg, po measured up to 24 hrs. It is filed as ADME, organism-based. To be noted: in vivo. A digest of the protocol: as §1
Data set [4] is described as follows: AUC (0 to infinity) in Sprague-Dawley rat at 25 mg/kg, po measured up to 24 hrs. It is filed as ADME, organism-based. Set-up: dose 25 mg/kg, route oral, time infinity. To be noted: in vivo. A digest of the protocol: as §1
Data set [5] can be described thus: AUCt in Sprague-Dawley rat at 25 mg/kg, po measured up to 24 hrs. More on the design: time < 24 hr, dose 25 mg/kg, route oral. To be noted: in vivo. It is filed as ADME, organism-based. In short, it runs like this: as §1
Data set [6] can be described thus: Cmax in Sprague-Dawley rat at 25 mg/kg, po measured up to 24 hrs. The data set is classed as ADME, organism-based. More on the design: dose 25 mg/kg, route oral. Conditions: in vivo. A digest of the protocol: as §1
A short description of data set [7]: Antiproliferative activity against human K562 cells assessed as reduction in cell viability by MTT assay. It is filed as functional, cell-based. (In general: Tetrazolium assays rely on reduction of a dye to a coloured formazan, in cell work by metabolically active cells.)
Data set [8] in a line: Antiproliferative activity against human HepG2 cells assessed as reduction in cell viability by MTT assay. It is filed as functional, cell-based.
Data set [9] is described as follows: Tmax in Sprague-Dawley rat at 25 mg/kg, po measured up to 24 hrs. It is filed as ADME, organism-based. To be noted: in vivo. A digest of the protocol:
as §1

The nature of data set [10]: Cytotoxicity against human HepG2 cells assessed as reduction in cell viability at 50 uM by MTT assay. It is filed as functional. A digest of the protocol:
(§2)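 HepG2 cells were exposed to test agent at 5 μM or chloroquine at 50 μM for the indicated times. Viability was measured by MTT assay.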

Data set [11] concerns HepG2. Description: Reduction in lysosomal acidification in human HepG2 cells at 50 uM after 6 hrs by DAPI/lyso tracker red-double staining based confocal microscopic analysis relative to control. The data set is classed as functional, cell-based. A digest of the protocol: (§3)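 HepG2 cells were incubated at 5 μM (test agent) or 50 μM (chloroquine) for 6 h, then stained with LysoTracker Red. Nuclei were stained with DAPI and cells imaged by confocal microscopy (×63). LysoTracker Red signal was quantified per cell against untreated control.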

A short description of data set [12]: Cytotoxicity against human HepG2 cells assessed as reduction in cell viability at 5 uM by MTT assay. The data set is classed as functional. In short, it runs like this:
as §2

Data set [13] has as its system HepG2. Kind of data set: Induction of autophagosome accumulation in human HepG2 cells transfected with EGFP-LC3 assessed as punctate dot formation at 5 uM after 6 hrs by fluorescent microscopic analysis relative to control. The data set is classed as functional, cell-based. In short, it runs like this:
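HepG2 cells were transfected with an EGFP-LC3 plasmid, then exposed 24 h later to 5 μM or left untreated for 6 h. Cells were imaged by fluorescence microscopy, and EGFP-LC3 puncta per cell were counted in at least 100 cells per group.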

Data set [14] relates to HepG2. Kind of data set: Blockade of autophagic flux in human HepG2 cells assessed as increase in LC3-2 level at 5 uM after 8 hrs in presence of rapamycin by Western blot analysis. It is filed as functional, cell-based. In short, it runs like this: (§4)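 A549 and HepG2 cells were pretreated with chloroquine (10 μM) or rapamycin (200 nM) for 2 h. Compound was then added at 5 μM for 8 h. LC3 turnover (LC3-II) was detected by Western blot.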
Background: Immunoblotting shows a protein as a band on a membrane.

For data set [15], the system named is HepG2. Description: Blockade of autophagic flux in human HepG2 cells assessed as increase in LC3-2 level at 5 uM after 8 hrs in presence of chloroquine by Western blot analysis. It is filed as functional, cell-based. A digest of the protocol:
as §4

In data set [16] the test system is A549. Description: Blockade of autophagic flux in human A549 cells assessed as increase in LC3-2 level at 5 uM after 8 hrs in presence of rapamycin by Western blot analysis. It is filed as functional, cell-based. A digest of the protocol: as §4
For data set [17], the system named is HepG2. Kind of data set: Reduction in lysosomal acidification in human HepG2 cells at 5 uM after 6 hrs by DAPI/lyso tracker red-double staining based confocal microscopic analysis relative to control. The data set is classed as functional, cell-based. In short, it runs like this: as §3
Data set [18] deals with A549. Kind of data set: Blockade of autophagic flux in human A549 cells assessed as increase in LC3-2 level at 5 uM after 8 hrs in presence of chloroquine by Western blot analysis. The data set is classed as functional, cell-based. A digest of the protocol:
as §4

The test system of data set [19] is A549. Description: Induction of autophagosome accumulation in human A549 cells transfected with EGFP-LC3 assessed as punctate dot formation at 5 uM after 6 hrs by fluorescent microscopic analysis relative to control. The data set is classed as functional, cell-based.
Data set [20] concerns HepG2. Kind of data set: Blockade of autophagic flux in human HepG2 cells transfected with mCherry-EGFP-LC3 assessed as punctate dot formation at 5 uM after 6 hrs by DAPI staining-based confocal microscopic analysis. It is filed as functional, cell-based. In short, it runs like this: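 HepG2 cells were transfected with an mCherry-EGFP-LC3 tandem plasmid and treated at 5 μM for 6 h (CQ 50 μM alongside). Imaging was by confocal microscopy with DAPI-stained nuclei. GFP/mCherry double-positive and mCherry single-positive puncta per cell were counted in ≥100 cells per count. Data are the mean of three independent experiments ± SD.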

As a reminder, the MRT is the average time that molecules of a dose stay in the body. As usually defined, the IC50 is the point on the concentration scale where inhibition reaches its midpoint. Broadly, the half-life is how long it takes for the measured level to halve. Read a high half-life as slow loss. A word on the AUC(0-inf): it is the area under the concentration-time curve extrapolated to infinity. Higher therefore signals more exposure. Usually AUC(0-t) stands for exposure summed from dosing to a finite time, without extrapolation to infinity. Low values mean low exposure, high ones high exposure. A word on the Cmax: it is the maximum level reached in the sampled fluid or tissue. For orientation: Tmax means the time from dosing to the highest level.

Calls of active or inactive are those of the source. The calls are words filed in the database; no cut-off is given here. A value given as a limit tells only on which side of the number the result lay.

`Clc1ccc(CN2C[C@H]3CCCN4CCC[C@@H]([C@H]34)[C@H]2CCCCNCCc2cccc3c2OCO3)cc1`: in data set [1], the MRT was found to be 10.8 h. Also, the results for the IC50 in data set [2], in data set [7] and in data set [8] were 0.68 µM, 1.09 µM and 2.6 µM, respectively. The compound further had a half-life in data set [3] of 21.9 h. This compound also showed an AUC(0-inf) in data set [4] of 11.7 µM·h. Moreover, in [5], the AUC(0-t) at 24 h stood at 6.1 µM·h. Besides, the Cmax in data set [6] was determined as 2900 nM. Besides, the time to peak (Tmax) in data set [9] stood at 1.8 h.
Take `COC(=O)CCC[C@@H]1[C@H]2CCCN3CCC[C@H](CN1C(=O)c1ccc(Cl)cc1)[C@@H]23`: the IC50 in [8] is above 50 µM.
Same read-out and setting: with `O=S(=O)(c1ccc(Cl)cc1)N1C[C@H]2CCCN3CCC[C@@H]([C@H]23)[C@H]1CCCCNCc1cccc2c1OCO2` the figure was 3.8 µM; with `CC(C)(C)C(=O)N1C[C@H]2CCCN3CCC[C@@H]([C@H]23)[C@H]1CCCCO`, above 50 µM.
On the same count and under the same terms, the same measure for `O=C(c1ccc(Cl)cc1)N1C[C@H]2CCCN3CCC[C@@H]([C@H]23)[C@H]1CCCCO`: above 50 µM; for `O=S(=O)(c1ccc(Cl)cc1)N1C[C@H]2CCCN3CCC[C@@H]([C@H]23)[C@H]1CCCCO`: 28.8 µM.
As for `CC[C@@]1(O)C(=O)OCc2c1cc1n(c2=O)Cc2cc3c(CN(C)C)c(O)ccc3nc2-1` [TOPOTECAN], the IC50 turned out to be 0.75 µM in data set [2] and 1.15 µM in [7].
In the case of `CCN(CC)CCCC(C)Nc1ccnc2cc(Cl)ccc12` (configuration not stated) [CHLOROQUINE], in data set [10], the Activity turned out to be 50%. For the same compound, the result in [11] was Active.
Regarding `COc1cc(CNCCCC[C@@H]2[C@H]3CCCN4CCC[C@H](CN2C(=O)c2ccc(Cl)cc2)[C@@H]34)cc(OC)c1OC`, the IC50 in data set [8] is above 20 µM.
The same measure, in the same setting: with `COc1cc(NCCCC[C@@H]2[C@H]3CCCN4CCC[C@H](CN2S(=O)(=O)c2ccc(Cl)cc2)[C@@H]34)cc(OC)c1OC` the figure was 7.9 µM; with `COC(=O)CCC[C@@H]1[C@H]2CCCN3CCC[C@H](CN1C(=O)N(CCCl)N=O)[C@@H]23`, 38.3 µM.
For the compound `COc1cc(NCCCC[C@@H]2[C@H]3CCCN4CCC[C@H](CN2Cc2ccc(Cl)cc2)[C@@H]34)cc(OC)c1OC`, the IC50 in data set [8] stood at 6.4 µM.
For the compound `OCCCC[C@@H]1[C@H]2CCCN3CCC[C@H](CN1Cc1ccc(Cl)cc1)[C@@H]23`, the 50% inhibitory concentration (IC50) in [8] is 9.3 µM.
Still for that read-out and setting: the same measure for `O=C(c1ccc(Cl)cc1)N1C[C@H]2CCCN3CCC[C@@H]([C@H]23)[C@H]1CCCCNCc1cccc2c1OCO2`: 16.5 µM.
On the same count and under the same terms, with `COC(=O)CCC[C@@H]1[C@H]2CCCN3CCC[C@H](CN1C(=O)NCCCl)[C@@H]23` the figure was above 50 µM.
For the compound `Clc1ccc(CN2C[C@H]3CCCN4CCC[C@@H]([C@H]34)[C@H]2CCCCNCc2cccc3c2OCO3)cc1`, the mean residence time MRT in [1] amounted to 9.1 h. Further, the IC50 worked out at 0.64 µM in data set [2], 1.14 µM in data set [7] and 2.6 µM in data set [8]. The compound further showed a half-life in data set [3] of 11.2 h. In data set [4], this compound had an AUC(0-inf) of 6.8 µM·h. Further, in data set [5], the AUC(0-t) at 24 h amounted to 5.7 µM·h. In addition, the Cmax in data set [6] turned out to be 2700 nM. Further, the time of peak concentration (Tmax) in data set [9] stood at 1.2 h.
With `COC(=O)CCC[C@@H]1[C@H]2CCCN3CCC[C@H](CN1S(=O)(=O)c1ccc(Cl)cc1)[C@@H]23`, in data set [8], the half-inhibitory concentration (IC50) is 15.8 µM.
Take `O=S(=O)(c1ccc(Cl)cc1)N1C[C@H]2CCCN3CCC[C@@H]([C@H]23)[C@H]1CCCCNCCc1cccc2c1OCO2`: in [8], the 50% inhibitory concentration (IC50) worked out at 5.5 µM.
On the same count and under the same terms, the same measure for `O=C(c1ccc(Cl)cc1)N1C[C@H]2CCCN3CCC[C@@H]([C@H]23)[C@H]1CCCCNCCc1cccc2c1OCO2`: above 20 µM.
Still for that read-out and setting: the same measure for `Clc1ccc(CN2C[C@H]3CCCN4CCC[C@@H]([C@H]34)[C@H]2CCCCNc2cccc3c2OCO3)cc1`: 10.6 µM.
In the case of `COc1cc(CNCCCC[C@@H]2[C@H]3CCCN4CCC[C@H](CN2Cc2ccc(Cl)cc2)[C@@H]34)cc(OC)c1OC`, in data set [12], the Activity worked out at 50%. In data set [1], this compound came in with a mean residence time MRT of 11.6 h. Moreover, the figures for the IC50 in data set [2], in data set [7] and in [8] were 0.55 µM, 1.03 µM and 1.7 µM, respectively. The same compound had a half-life in data set [3] of 13 h. This compound also returned an AUC(0-inf) in data set [4] of 13.3 µM·h. In data set [5], this compound registered an AUC(0-t) at 24 h of 10.8 µM·h. Also, the result in data set [13], in data set [14], in data set [15], in data set [16], in data set [17] and in data set [18] was Active. Also, the outcome in data set [19] and in data set [20] was Active. For the same compound, the concentration in data set [6] peaked (Cmax) at 4900 nM. Further, in data set [9], the time of peak concentration (Tmax) is 1.6 h.
As for `COC(=O)CCC[C@@H]1[C@H]2CCCN3CCC[C@H](CN1C(=O)C(C)(C)C)[C@@H]23`, the half-inhibitory concentration (IC50) in data set [8] was above 50 µM.

(Values after ChEMBL document CHEMBL3877332, “Synthesis, Biological Evaluation, and Autophagy Mechanism of 12N-Substituted Sophoridinamines as Novel Anticancer Agents” (ACS Med Chem Lett, 2017).)
